Drawing on ChEMBL document CHEMBL2331506, “Design, synthesis, antiviral and cytostatic evaluation of novel isoxazolidine nucleotide analogues with a carbamoyl linker” (Bioorg Med Chem, 2013), this text covers inhibition and Activity for 6 compounds.

Calls of active or inactive are those of the source. How the calls were made is not given here.

For data set [1], the system named is Human alphaherpesvirus 1. The experiment in a line: Antiviral activity against Herpes simplex virus 1 KOS infected in human HEL cells assessed as reduction of virus-induced cytopathogenicity at 250 uM. In kind it is functional, organism-based. A digest of the protocol:
(§1)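 Confluent monolayers (HEL fibroblasts, Vero, or HeLa cells as listed) were infected with 100 CCID50 of virus in the presence of varying compound concentrations. Virus-induced cytopathicity or plaque formation was scored once cytopathicity was complete in untreated infected controls. EC50 was taken as the concentration reducing cytopathogenicity or plaque formation by 50%.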

A further data set relates to MDCK. As to the kind of experiment: Cytotoxicity against dog MDCK cells assessed as alteration of cell morphology up to 100 uM by microscopic analysis. In kind it is cell-based, Canis lupus familiaris. A digest of the protocol: (§2)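 Uninfected host-cell cultures were exposed to compound and examined by microscopy. Cytotoxicity was expressed as the minimum cytotoxic concentration (MCC) causing a microscopically detectable alteration of normal cell morphology.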

Another data set relates to HEL. The experiment in a line: Cytotoxicity against human HEL cells assessed as alteration of cell morphology up to 100 uM by microscopic analysis. In kind it is cell-based. A digest of the protocol: as §2
In data set [2] the test system is Human immunodeficiency virus 1. The experiment in a line: Antiviral activity against Human immunodeficiency virus 1 3B infected in human CEM cells assessed as reduction of virus-induced giant cell formation at 250 uM after 4 to 5 days. Type of data set: functional, organism-based. Conditions: CCRF-CEM. A digest of the protocol:
(§3)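 CEM cells at 3 × 10^5 cells/mL were infected with HIV at 100 CCID50 per mL in the presence of compound dilutions. They were held 4–5 days at 37 °C in humidified CO2. Syncytium (giant cell) formation was scored microscopically, and EC50 was taken as the concentration inhibiting giant cell formation by 50%.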

A further data set has as its system Felid alphaherpesvirus 1. The experiment in a line: Antiviral activity against Feline herpes virus infected in cat CRFK cells assessed as reduction of virus-induced cytopathogenicity at 250 uM. Type of data set: functional, organism-based. (Damage to the host cells serves as the signal in cytopathic effect assays.)
The next data set relates to Influenza B virus. The experiment in a line: Antiviral activity against Influenza B virus infected in dog MDCK cells assessed as reduction of virus-induced cytopathogenicity at 250 uM. Type of data set: functional, organism-based. A digest of the protocol: (§4)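 Confluent cell monolayers were infected with 100 CCID50 of virus while exposed to varying compound concentrations. Cytopathicity was scored once it was complete in untreated infected controls. EC50 was taken as the concentration that reduced virus-induced cytopathogenicity by 50%.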

The test system of the next data set is Coxsackievirus B4. The experiment in a line: Antiviral activity against Coxsackievirus B4 infected in african green monkey Vero cells assessed as reduction of virus-induced cytopathogenicity at 250 uM. In kind it is functional, organism-based. A digest of the protocol:
as §1

A further data set has as its system HeLa. The experiment in a line: Cytotoxicity against human HeLa cells assessed as alteration of cell morphology up to 100 uM by microscopic analysis. In kind it is cell-based. A digest of the protocol:
as §2

The subject of another data set is Vero. The experiment in a line: Cytotoxicity against african green monkey Vero cells assessed as alteration of cell morphology up to 100 uM by microscopic analysis. Type of data set: cell-based. The settings on record: chlorocebus sabaeus. A digest of the protocol:
as §2

The next data set deals with Punta Toro virus. The experiment in a line: Antiviral activity against Punta Toro virus infected in african green monkey Vero cells assessed as reduction of virus-induced cytopathogenicity at 250 uM. Type of data set: functional, organism-based. A digest of the protocol:
as §1

Data set [3] deals with Influenza A virus. As to the kind of experiment: Antiviral activity against Influenza A virus H3N2 infected in dog MDCK cells assessed as reduction of virus-induced cytopathogenicity at 250 uM. Type of data set: functional, organism-based. A digest of the protocol: as §4
The test system of data set [4] is Influenza A virus. The experiment in a line: Antiviral activity against Influenza A virus H1N1 infected in dog MDCK cells assessed as reduction of virus-induced cytopathogenicity at 250 uM. In kind it is functional, organism-based. A digest of the protocol: as §4
Data set [5] is described as follows: Cytotoxicity against cat CRFK cells assessed as alteration of cell morphology up to 100 uM by microscopic analysis. Type of data set: cell-based, Felis catus. A digest of the protocol:
as §2

The test system of the next data set is Sindbis virus. As to the kind of experiment: Antiviral activity against Sindbis virus infected in african green monkey Vero cells assessed as reduction of virus-induced cytopathogenicity at 250 uM. In kind it is functional, organism-based. A digest of the protocol: as §1
Data set [6] relates to Human immunodeficiency virus 2. The experiment in a line: Antiviral activity against Human immunodeficiency virus 2 ROD infected in human CEM cells assessed as reduction of virus-induced giant cell formation at 250 uM after 4 to 5 days. Type of data set: functional, organism-based. Conditions: CCRF-CEM. A digest of the protocol: as §3
In a further data set the test system is Human respirovirus 3. The experiment in a line: Antiviral activity against Parainfluenza virus 3 infected in african green monkey Vero cells assessed as reduction of virus-induced cytopathogenicity at 250 uM. In kind it is functional, organism-based. A digest of the protocol: as §1
In data set [7] the test system is Respiratory syncytial virus. The experiment in a line: Antiviral activity against Respiratory syncytial virus long infected in human HeLa cells assessed as reduction of virus-induced cytopathogenicity at 250 uM. In kind it is functional, organism-based. A digest of the protocol:
as §1

For data set [8], the system named is Mammalian orthoreovirus 1. The experiment in a line: Antiviral activity against Reovirus 1 infected in african green monkey Vero cells assessed as reduction of virus-induced cytopathogenicity at 250 uM. Type of data set: functional, organism-based. A digest of the protocol:
as §1

Data set [9] relates to Vesicular stomatitis virus. The experiment in a line: Antiviral activity against Vesicular stomatitis virus infected in human HEL cells assessed as reduction of virus-induced cytopathogenicity at 250 uM. Type of data set: functional, organism-based. A digest of the protocol:
as §4

For another data set, the system named is Feline coronavirus. The experiment in a line: Antiviral activity against Feline coronavirus infected in cat CRFK cells assessed as reduction of virus-induced cytopathogenicity at 250 uM. In kind it is functional, organism-based.
The next data set relates to Human alphaherpesvirus 2. As to the kind of experiment: Antiviral activity against Herpes simplex virus 2 G infected in human HEL cells assessed as reduction of virus-induced cytopathogenicity at 250 uM. Type of data set: functional, organism-based. The settings on record: strain G. A digest of the protocol:
as §1

Data set [10] deals with Human alphaherpesvirus 1. As to the kind of experiment: Antiviral activity against thymidine kinase-deficient, ACV-resistant Herpes simplex virus 1 KOS infected in human HEL cells assessed as reduction of virus-induced cytopathogenicity at 250 uM. In kind it is functional, organism-based. A digest of the protocol: as §4
Data set [11] relates to Vesicular stomatitis virus. The experiment in a line: Antiviral activity against Vesicular stomatitis virus infected in human HeLa cells assessed as reduction of virus-induced cytopathogenicity at 250 uM. In kind it is functional, organism-based. A digest of the protocol: as §4

For the compound `CCOP(=O)(OCC)[C@@H]1C[C@H](C(=O)Nc2ccccc2Cl)ON1C` (mixture of isomers), the inhibition entry (in the data set on Human alphaherpesvirus 1 [1]; in data set [2]; with Felid alphaherpesvirus 1; in the data set with Influenza B virus; with Coxsackievirus B4; in the data set with Punta Toro virus) was “inactive” each time. Moreover, the inhibition result (in the data set on Influenza A virus [3]; with Influenza A virus [4]; in the data set on Sindbis virus; in data set [6]; with Human respirovirus 3; in data set [7]) was “inactive” in each case. The inhibition entry (in [8]; in data set [9]; with Feline coronavirus; with Human alphaherpesvirus 2; in the data set on Human alphaherpesvirus 1 [10]; in [11]) was “inactive” each time. Besides, the Activity result (in the data set with MDCK; with HEL; in the data set with HeLa; in the data set with Vero; in [5]) was “Non-toxic” throughout.

Consider `CCOP(=O)(OCC)[C@@H]1C[C@H](C(=O)Nc2ccc(OC)c(OC)c2)ON1C` (mixture of isomers), for which the inhibition entry (in the data set on Human alphaherpesvirus 1 [1]; in data set [2]; in the data set with Felid alphaherpesvirus 1; in the data set with Influenza B virus; in the data set with Coxsackievirus B4; in the data set on Punta Toro virus) was “inactive” throughout. The inhibition result (in the data set with Influenza A virus [3]; in the data set with Influenza A virus [4]; with Sindbis virus; in data set [6]; with Human respirovirus 3; in [7]) was “inactive” in each case. Further, the inhibition result (in data set [8]; in [9]; in the data set with Feline coronavirus; in the data set with Human alphaherpesvirus 2; in the data set with Human alphaherpesvirus 1 [10]; in data set [11]) was “inactive” throughout. Also, the Activity result (in the data set with MDCK; in the data set with HEL; in the data set on HeLa; with Vero; in data set [5]) was “Non-toxic” throughout.

In the case of `CCOP(=O)(OCC)[C@H]1C[C@H](C(=O)Nc2ccc(OC)c(OC)c2)ON1C` (mixture of isomers), the inhibition entry (in the data set with Human alphaherpesvirus 1 [1]; in [2]; with Felid alphaherpesvirus 1; in the data set on Influenza B virus; with Coxsackievirus B4; with Punta Toro virus) was “inactive” throughout. Further, the inhibition result (with Influenza A virus [3]; with Influenza A virus [4]; with Sindbis virus; in data set [6]; with Human respirovirus 3; in data set [7]) was “inactive” throughout. The inhibition result (in data set [8]; in data set [9]; in the data set on Feline coronavirus; with Human alphaherpesvirus 2; in the data set on Human alphaherpesvirus 1 [10]; in data set [11]) was “inactive” in each case. For the same compound, the Activity result (with MDCK; in the data set on HEL; in the data set on HeLa; in the data set with Vero; in [5]) was “Non-toxic” throughout.

Turning to `CCOP(=O)(OCC)[C@@H]1C[C@H](C(=O)Nc2cc(OC)c(OC)cc2C#N)ON1C` (mixture of isomers), the inhibition entry (with Human alphaherpesvirus 1 [1]; in [2]; in the data set on Felid alphaherpesvirus 1; with Influenza B virus; in the data set on Coxsackievirus B4; in the data set with Punta Toro virus) was “inactive” in each case. The inhibition result (in the data set with Influenza A virus [3]; in the data set on Influenza A virus [4]; in the data set with Sindbis virus; in data set [6]; in the data set on Human respirovirus 3; in [7]) was “inactive” each time. The inhibition entry (in data set [8]; in data set [9]; with Feline coronavirus; in the data set on Human alphaherpesvirus 2; in the data set on Human alphaherpesvirus 1 [10]; in [11]) was “inactive” in each case. For the same compound, the Activity entry (in the data set on MDCK; in the data set on HEL; in the data set with HeLa; in the data set on Vero; in data set [5]) was “Non-toxic” each time.

As for `CCOP(=O)(OCC)[C@H]1C[C@H](C(=O)Nc2cc(OC)c(OC)cc2C(C)=O)ON1C` (mixture of isomers), the inhibition entry (with Human alphaherpesvirus 1 [1]; in data set [2]; with Felid alphaherpesvirus 1; in the data set on Influenza B virus; in the data set with Coxsackievirus B4; in the data set with Punta Toro virus) was “inactive” in each case. In addition, the inhibition result (with Influenza A virus [3]; with Influenza A virus [4]; in the data set with Sindbis virus; in data set [6]; in the data set with Human respirovirus 3; in [7]) was “inactive” throughout. Besides, the inhibition result (in [8]; in data set [9]; in the data set on Feline coronavirus; with Human alphaherpesvirus 2; in the data set with Human alphaherpesvirus 1 [10]; in [11]) was “inactive” throughout. Moreover, the Activity entry (in the data set with MDCK; with HEL; in the data set with HeLa; in the data set with Vero; in data set [5]) was “Non-toxic” each time.

On to `CCOP(=O)(OCC)[C@@H]1C[C@H](C(=O)Nc2cc(OC)c(OC)cc2C(C)=O)ON1C` (mixture of isomers), for which the inhibition result (in the data set on Human alphaherpesvirus 1 [1]; in data set [2]; with Felid alphaherpesvirus 1; with Influenza B virus; in the data set on Coxsackievirus B4; with Punta Toro virus) was “inactive” throughout. Moreover, the inhibition entry (in the data set with Influenza A virus [3]; in the data set with Influenza A virus [4]; with Sindbis virus; in data set [6]; in the data set on Human respirovirus 3; in data set [7]) was “inactive” throughout. For the same compound, the inhibition result (in [8]; in [9]; in the data set with Feline coronavirus; in the data set with Human alphaherpesvirus 2; in the data set with Human alphaherpesvirus 1 [10]; in data set [11]) was “inactive” throughout. Further, the Activity entry (in the data set with MDCK; in the data set with HEL; in the data set with HeLa; with Vero; in data set [5]) was “Non-toxic” each time.
